For test [1], the target named is Cholinesterase (Equus caballus) (UniProt P81908). Kind of test: Inhibition of equine serum BChE at 50 uM using S-butyrylthiocholine iodide as substrate incubated for 15 mins by Ellman's method relative to control. The gist of the method: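 Same colorimetric kit with equine serum butyrylcholinesterase and S-butyrylthiocholine iodide substrate plus DTNB. Compound is preincubated with enzyme for 15 min. Absorbance is read at 0 and 15 min after substrate addition. Sample tested at 50 μM.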

The species named for test [2] is Danio rerio. Kind of test: Induction of paralysis in AB/TU zebra fish at 100 uM treated at 7 hpf and measured after 72 hrs. The format is functional, organism-based. A digest of the protocol:
(§1)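 Embryos exposed from 7 h postfertilization and scored for paralysis at 72 hpf. Value is the lowest concentration giving paralysis; […]. Pure compounds come from 10 mM DMSO stocks, with further dilutions made in DMSO.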

The target of test [3] is Acetylcholinesterase (Electrophorus electricus) (UniProt O42275). In words: Inhibition of electric eel AChE at 50 uM incubated for 15 mins by Ellman's method relative to control. The gist of the method:
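Colorimetric kit assay with Electrophorus electricus AChE. Compound is incubated with enzyme for 15 min. Assay buffer containing AChE substrate and DTNB is then added, and absorbance is read at 0 and 15 min. Single-point screen at 50 μM; IC50 also determined.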

Test [4] is filed under the species Danio rerio. Kind of test: Induction of paralysis in AB/TU zebra fish at 10 uM treated at 7 hpf and measured after 72 hrs. The class given is functional, organism-based. A digest of the protocol: as §1
The species entered for test [5] is Danio rerio. In words: Induction of paralysis in AB/TU zebra fish at 1 uM treated at 7 hpf and measured after 72 hrs. The format is functional, organism-based. A digest of the protocol:
as §1

The target of another test is Acetylcholinesterase (Electrophorus electricus, UniProt O42275). In words: Inhibition of electric eel AChE incubated for 15 mins by Ellman's method. A digest of the protocol: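 Colorimetric kit assay with Electrophorus electricus AChE. Compound is incubated with enzyme for 15 min. Assay buffer containing AChE substrate and DTNB is then added, and absorbance is read at 0 and 15 min.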

The species named for test [6] is Danio rerio. In words: Induction of paralysis in AB/TU zebra fish at 50 uM treated at 7 hpf and measured after 72 hrs. The class given is functional, organism-based. The gist of the method:
as §1

Test [7] is filed under the species Danio rerio. Kind of test: Induction of paralysis in AB/TU zebra fish at 5 uM treated at 7 hpf and measured after 72 hrs. The format is functional, organism-based. The gist of the method:
as §1

For 17 molecules, inhibition, Activity and IC50 results are on record in ChEMBL document CHEMBL4414561, “Cholinesterase Inhibitory Arisugacins L-Q from a Penicillium sp. Isolate Obtained through a Citizen Science Initiative and Their Activities in a Phenotype-Based Zebrafish Assay” (J Nat Prod, 2019).

Active and inactive are the calls of the source. No cut-off for these calls is given here.

Acetylcholinesterase, sequence (O42275 whole entry): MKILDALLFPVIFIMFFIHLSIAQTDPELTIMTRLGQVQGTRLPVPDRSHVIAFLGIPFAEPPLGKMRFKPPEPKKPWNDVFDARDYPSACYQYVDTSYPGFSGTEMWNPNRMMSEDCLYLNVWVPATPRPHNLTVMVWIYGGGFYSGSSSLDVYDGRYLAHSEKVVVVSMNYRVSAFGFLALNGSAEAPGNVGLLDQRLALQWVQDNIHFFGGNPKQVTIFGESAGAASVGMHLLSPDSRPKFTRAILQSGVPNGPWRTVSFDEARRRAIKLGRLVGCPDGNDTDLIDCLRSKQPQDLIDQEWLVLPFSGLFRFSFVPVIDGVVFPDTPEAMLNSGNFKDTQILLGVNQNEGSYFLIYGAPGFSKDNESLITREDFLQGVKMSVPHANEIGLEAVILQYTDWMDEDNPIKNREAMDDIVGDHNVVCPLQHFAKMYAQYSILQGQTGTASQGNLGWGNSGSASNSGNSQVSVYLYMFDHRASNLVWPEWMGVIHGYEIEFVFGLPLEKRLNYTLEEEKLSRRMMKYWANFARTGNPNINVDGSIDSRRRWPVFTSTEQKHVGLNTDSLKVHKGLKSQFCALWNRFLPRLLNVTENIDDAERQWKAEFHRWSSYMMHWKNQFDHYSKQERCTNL
Acetylcholinesterase (Electrophorus electricus), sequence (O42275 24-633 limits assumed): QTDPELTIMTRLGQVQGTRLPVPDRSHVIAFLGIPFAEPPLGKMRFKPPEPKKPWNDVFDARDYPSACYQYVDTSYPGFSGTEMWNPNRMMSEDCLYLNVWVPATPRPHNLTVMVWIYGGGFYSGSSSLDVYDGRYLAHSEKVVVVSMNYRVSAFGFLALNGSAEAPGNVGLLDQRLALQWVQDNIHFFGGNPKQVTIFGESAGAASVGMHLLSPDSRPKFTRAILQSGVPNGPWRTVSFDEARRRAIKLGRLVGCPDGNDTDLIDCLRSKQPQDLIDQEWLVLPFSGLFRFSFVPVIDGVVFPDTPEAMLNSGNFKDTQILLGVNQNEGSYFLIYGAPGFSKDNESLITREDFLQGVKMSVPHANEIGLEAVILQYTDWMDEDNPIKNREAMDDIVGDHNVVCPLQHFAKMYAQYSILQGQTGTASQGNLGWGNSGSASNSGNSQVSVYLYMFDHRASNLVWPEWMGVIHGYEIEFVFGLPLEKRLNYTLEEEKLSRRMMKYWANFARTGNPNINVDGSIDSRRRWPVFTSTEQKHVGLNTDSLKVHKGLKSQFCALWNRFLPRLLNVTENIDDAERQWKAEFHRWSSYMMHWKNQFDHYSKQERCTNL
Cholinesterase (Equus caballus), sequence (P81908 whole entry): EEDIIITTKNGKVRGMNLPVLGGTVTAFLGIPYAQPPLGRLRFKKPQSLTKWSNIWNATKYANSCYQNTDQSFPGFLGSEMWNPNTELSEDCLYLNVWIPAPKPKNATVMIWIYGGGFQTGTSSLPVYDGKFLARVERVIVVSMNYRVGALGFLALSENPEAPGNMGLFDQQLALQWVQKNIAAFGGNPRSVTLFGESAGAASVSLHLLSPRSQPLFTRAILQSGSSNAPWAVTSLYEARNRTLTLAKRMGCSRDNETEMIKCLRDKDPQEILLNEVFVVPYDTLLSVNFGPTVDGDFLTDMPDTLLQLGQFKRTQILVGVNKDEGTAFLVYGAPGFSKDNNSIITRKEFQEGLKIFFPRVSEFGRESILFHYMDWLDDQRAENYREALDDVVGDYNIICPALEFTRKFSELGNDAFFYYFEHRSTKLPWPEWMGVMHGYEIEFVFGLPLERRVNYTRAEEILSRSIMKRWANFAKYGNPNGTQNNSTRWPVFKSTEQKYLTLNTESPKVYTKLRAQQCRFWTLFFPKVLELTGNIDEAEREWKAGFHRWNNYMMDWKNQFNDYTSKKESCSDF

In the case of `COc1ccc(-c2cc3c(c(=O)o2)C[C@H]2[C@@](C)(CC[C@@]4(O)C(C)(C)[C@@H](O)CC[C@]24C)O3)cc1`, the inhibition in test [1] is 7%; in test [3], 75.4%. Also, the result in the test listed under Danio rerio [2] was inactive.
Regarding `COc1ccc(-c2cc3c(c(=O)o2)C[C@]2(O)[C@@]4(C)CC[C@@H](OC(C)=O)C(C)(C)[C@]4(O)CC[C@@]2(C)O3)cc1`, the figures for the inhibition in test [1] and in test [3] were 4.7% and 60.1%, respectively. Besides, the outcome in the test filed under Danio rerio [4] was Active.
Turning to `COc1ccc(-c2cc3c(c(=O)o2)C[C@]2(O)[C@@]4(C)C(=O)C[C@@H](O)C(C)(C)[C@]4(O)CC[C@@]2(C)O3)cc1`, the inhibition in test [1] came out at 0%; in test [3] it was 98%. For the same molecule, in the test listed under Danio rerio [5], the outcome was Active. The IC50 against Acetylcholinesterase was 0.191 µM.
In the case of `CC(C)NP(=O)(NC(C)C)OP(=O)(NC(C)C)NC(C)C` [TETRAISOPROPYL PYROPHOSPHORAMIDE], the figures for the inhibition in test [1] and in test [3] were 15.1% and 1.3%, respectively. The result in the test filed under Danio rerio [2] was inactive. Besides, on Acetylcholinesterase, the IC50 is above 100 µM.
Regarding `COc1ccc(-c2cc(O)c(C/C=C(\C)CC/C=C(\C)CCC=C(C)C)c(=O)o2)cc1`, the values for the inhibition in test [1] and in test [3] were 0% and 4.3%, respectively. This molecule also displayed an IC50 at Acetylcholinesterase above 100 µM. In addition, the outcome in the test filed under Danio rerio [6] was Active.
As to `COP(=S)(OC)SCn1nnc2ccccc2c1=O`, the inhibition in test [1] was found to be 3.3%; in test [3] it was 12.2%. In addition, the outcome in the test listed under Danio rerio [5] was Active.
On to `COc1ccc(-c2cc3c(c(=O)o2)C[C@]2(O)[C@@]4(C)[C@H](O)CC(=O)C(C)(C)[C@@]4(O)CC[C@@]2(C)O3)cc1`, for which the inhibition in test [1] came out at 0%; in test [3] it was 83.6%. Further, in the test listed under Danio rerio [2], the outcome was inactive. Further, the IC50 against Acetylcholinesterase stood at 4.6 µM.
As for `COc1ccc(-c2cc3c(c(=O)o2)C[C@@H]2[C@@]4(C)CCC(=O)C(C)(C)[C@@H]4CC[C@@]2(C)O3)cc1`, the inhibition was 11.6% in test [1] and 26.9% in test [3]. The same molecule gave an IC50 on Acetylcholinesterase above 100 µM. Further, in the test listed under Danio rerio [7], the outcome was Active.
As to `COc1ccc(-c2cc(O)c(C/C=C(\C)CC/C=C(\C)CCC(O)C(C)(C)O)c(=O)o2)cc1` (stereo unspecified), the inhibition in test [1] was 4.7%; in test [3], 34.1%. Also, in the test listed under Danio rerio [4], the result was Active. The IC50 against Acetylcholinesterase was above 100 µM.
Regarding `COc1ccc(-c2cc3c(c(=O)o2)C[C@]2(O)[C@@]4(C)CC[C@H](O)C(C)(C)[C@]4(O)CC[C@@]2(C)O3)cc1`, the results for the inhibition in test [1] and in test [3] were 4.7% and 89.4%, respectively. Moreover, the IC50 against Acetylcholinesterase came to 3.9 µM. Besides, the result in the test listed under Danio rerio [6] was Active.
For `COc1ccc(-c2cc3c(c(=O)o2)C[C@]2(O)[C@@]4(C)CC[C@@H](O)C(C)(C)[C@]4(O)CC[C@@]2(C)O3)cc1`, the inhibition in test [1] worked out at 0%; in test [3], 83.4%. The outcome in the test filed under Danio rerio [2] was inactive.
Turning to `COc1ccc(-c2cc3c(c(=O)o2)C[C@]2(O)[C@@]4(C)CCC(=O)C(C)(C)[C@]4(O)CC[C@@]2(C)O3)cc1`, the inhibition came out at 9.3% in test [1] and 96.6% in test [3]. In the test filed under Danio rerio [2], the result was inactive.
With `CNC(=O)Oc1ccc2c(c1)[C@]1(C)CCN(C)[C@@H]1N2C`, the results for the inhibition in test [1] and in test [3] were 93.2% and 99.8%, respectively. The outcome in the test listed under Danio rerio [2] was Active.
Consider `COc1ccc(-c2cc3c(c(=O)o2)C[C@@H]2[C@@]4(C)CC[C@H](O)C(C)(C)[C@@H]4CC[C@@]2(C)O3)cc1`, for which the inhibition was found to be 4.7% in test [1] and 3% in test [3]. Moreover, the result in the test filed under Danio rerio [2] was inactive.
In the case of `COc1ccc(-c2cc3c(c(=O)o2)C[C@]2(O)[C@@]4(C)[C@H](O)C[C@@H](O)C(C)(C)[C@]4(O)CC[C@@]2(C)O3)cc1`, the inhibition in test [1] came out at 0%; in test [3] it was 29.2%. Also, the result in the test listed under Danio rerio [2] was inactive. The IC50 against Acetylcholinesterase was above 100 µM.
In the case of `COc1ccc(-c2cc3c(c(=O)o2)C[C@H]2[C@@](C)(CC[C@@]4(O)C(C)(C)C(=O)CC[C@]24C)O3)cc1`, the inhibition came out at 32.6% in test [1] and 95.1% in test [3]. The same molecule had an IC50 on Acetylcholinesterase of 1.4 µM. In addition, in the test listed under Danio rerio [7], the result was Active.
Regarding `COc1ccc(-c2cc3c(c(=O)o2)C[C@H]2[C@@]4(C)C=CC(=O)C(C)(C)[C@@H]4CC[C@@]2(C)O3)cc1`, the results for the inhibition in test [1] and in test [3] were 0% and 40.3%, respectively. In addition, the midpoint of inhibition on Acetylcholinesterase, the IC50, lay at 66 µM. For the same molecule, the outcome in the test listed under Danio rerio [7] was Active.
